For orientation: AUC means the area under the concentration-time curve, a measure of exposure. For orientation: Vd/F means the apparent distribution volume after extravascular dosing. The Cmax is the maximum level reached in the sampled fluid or tissue. In general, AUC(0-inf) refers to total exposure, with the tail of the curve extrapolated. As usually defined, the bioavailability is dose-corrected exposure relative to a reference, in per cent. A word on the CL/F: it is clearance divided by bioavailability, as obtained after extravascular dosing. In general, clearance refers to the volume of plasma or blood freed of the substance per unit of time.

Data set [1] is described as follows: Phase 1 metabolic stability in rat liver microsomes assessed as compound remaining at 10 uM measured for 1 hr by LC-MS/MS analysis. The class given is ADME. The settings on record: read-out: Stability. The essentials:
(§1)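 Liver microsomes (0.5 mg/ml) were incubated with 10 µM compound (final) in 100 mM potassium phosphate, pH 7.4. An NADPH-regenerating system was present: 1.3 mM NADPH, 3.3 mM glucose 6-phosphate, 3.3 mM MgCl2, 0.4 U/ml G6PDH and 50 µM sodium citrate. Runs were in duplicate, with samples taken up to 1 h and quenched with acetonitrile containing internal standard. Loss of compound was followed by LC-MS/MS.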
(In general: Microsomes from liver hold many membrane-bound enzymes, among them those of drug oxidation.)

The subject of data set [2] is Cynomolgus monkey. Description: AUC(0 to infinity) in cynomolgus monkey at 5 mg/kg, iv administered as bolus injection by LC-MS/MS analysis. It is filed as ADME, organism-based, Macaca fascicularis, Plasma. Also noted: time infinity, dose 5 mg/kg, route intravenous. Particulars: in vivo. The essentials:
(§2)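 Cynomolgus monkeys (n = 3) given a 5 mg/kg intravenous bolus via cephalic or saphenous vein. Dosing solution in 50 mM HEPES, TCEP-treated. Arterial cannula blood collected up to 9 days into heparin/NEM tubes. Plasma assayed by LC-MS/MS. Noncompartmental analysis.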

Data set [3] in a line: Apparent volume of distribution in Sprague-Dawley rat at 10 mg/kg, po administered via gavage measured under fed conditions by LC-MS/MS analysis. The class given is ADME, organism-based. On the set-up: dose 10 mg/kg, route oral. Particulars: in vivo. The essentials: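 Nonfasted male Sprague-Dawley rats given a single 10 mg/kg oral dose in 50 mM HEPES buffered saline, pH 7.4. Plasma collected 0.25–24 h into heparin/NEM tubes and assayed by LC-MS/MS. Noncompartmental parameters derived, including Cl/F and Vd/F. Mean ± S.D., n = 6–9.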

The nature of data set [4]: Cmax in Sprague-Dawley rat at 30 mg/kg, po administered via gavage measured under fasted conditions by LC-MS/MS analysis. On the set-up: dose 30 mg/kg, route oral. The class given is ADME, organism-based. Particulars: in vivo. The essentials: (§3)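 Fasted male Sprague-Dawley rats (280–330 g) received 0.1, 1, 10 or 30 mg/kg by oral gavage in 50 mM HEPES buffered saline, pH 7.4. Blood drawn at 0.25–24 h into heparin/NEM tubes; plasma analyzed by LC-MS/MS. Cmax taken as observed. AUC by linear trapezoidal rule with extrapolation by λz. Cl/F and Vd/F reported. Mean ± S.D., n = 4–9.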

Data set [5] in a line: Phase 1 metabolic stability in mouse liver microsomes assessed as compound remaining at 10 uM measured for 1 hr by LC-MS/MS analysis. The class given is ADME. Particulars: read-out: Stability. The essentials:
as §1

Data set [6] can be described thus: AUC(0 to infinity) in Sprague-Dawley rat at 1 mg/kg, po administered via gavage measured under fasted conditions by LC-MS/MS analysis. It is filed as ADME, organism-based. On the set-up: time infinity, dose 1 mg/kg, route oral. The settings on record: plasma. The essentials: as §3
Data set [7] in a line: Cmax in Sprague-Dawley rat plasma at 10 mg/kg/day, po administered for 5 days by LC-MS/MS analysis. It is filed as ADME, organism-based. Also noted: dose 10 mg/kg/day, route oral. The essentials: (§4)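 Male Sprague-Dawley rats were dosed orally with 10 mg/kg/day, either once or daily for 5 days; n = 4 per group. Blood was taken by cardiac puncture and liver, kidney, brain and sciatic nerve were collected at 0–8 h post-dose. Tissues were homogenized in PBS containing NEM at equal volume per gram. NEM-derivatized analyte was extracted with methanol and quantified by LC-MS/MS (1–5000 ng/ml). Cmax is the observed value.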

Data set [8] can be described thus: Phase 1 metabolic stability in human liver microsomes assessed as compound remaining at 10 uM measured for 1 hr by LC-MS/MS analysis. The class given is ADME. Particulars: read-out: Stability. The essentials:
as §1

Data set [9] in a line: Cmax in Sprague-Dawley rat at 1 mg/kg, po administered via gavage measured under fasted conditions by LC-MS/MS analysis. It is filed as ADME, organism-based. On the set-up: dose 1 mg/kg, route oral. The settings on record: in vivo. The essentials:
as §3

A short description of data set [10]: Oral bioavailability in Sprague-Dawley rat at 30 mg/kg administered via gavage measured under fasted conditions by LC-MS/MS analysis. It is filed as ADME, organism-based. The settings on record: in vivo.
Data set [11] can be described thus: Oral bioavailability in cynomolgus monkey at 5 mg/kg by LC-MS/MS analysis. It is filed as ADME, organism-based, Macaca fascicularis. Particulars: in vivo. The essentials: (§5)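 Cynomolgus monkeys (n = 3) received a nominal 5 mg/kg dose in 50 mM HEPES, TCEP-treated to prevent disulfide formation. Dosing was either an IV bolus via cephalic or saphenous vein or oral. Arterial cannula blood was collected into NEM-containing heparinized tubes for up to 9 days and analyzed by LC-MS/MS. Noncompartmental analysis gave t1/2 = 0.693/λz and F% = dose-normalized mean AUCinf p.o./i.v. ×100.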

A short description of data set [12]: Primary phase half life in Sprague-Dawley rat at 10 mg/kg, iv by LC-MS/MS analysis. It is filed as ADME, organism-based. On the set-up: dose 10 mg/kg, route intravenous. The settings on record: in vivo, read-out: alphat1/2 (converted).
The test system of data set [13] is Cynomolgus monkey. Kind of data set: Clearance in cynomolgus monkey at 5 mg/kg, iv administered as bolus injection by LC-MS/MS analysis. It is filed as ADME, organism-based, Macaca fascicularis. Also noted: dose 5 mg/kg, route intravenous. Particulars: in vivo. The essentials: as §2
Data set [14] can be described thus: Phase 2 metabolic stability in human liver microsomes assessed as compound remaining at 10 uM measured for 1 hr by LC-MS/MS analysis in absence of cofactors. The settings on record: read-out: Stability. The class given is ADME. The essentials: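 Cofactor-free controls were run for each microsomal incubation: 0.5 mg/ml liver microsomes with 10 µM compound, omitting cofactors, so that cofactor-independent degradation could be measured. Samples were taken up to 1 h, quenched with acetonitrile containing internal standard, and the percent remaining was determined by LC-MS/MS.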

Data set [15] in a line: Metabolic stability in Sprague-Dawley rat plasma assessed as compound remaining at 10 uM after 1 hr by LC-MS/MS analysis. The class given is ADME, cell-free. Particulars: read-out: Stability. The essentials: (§6)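 Compound at 5 and 10 µM was incubated at 37°C in Sprague-Dawley rat or cynomolgus monkey plasma. Aliquots taken at 0, 30 and 60 min were quenched with acetonitrile and analyzed by LC-MS/MS. Percent remaining = analyte/internal-standard area ratio at time t divided by that at time 0.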

In data set [16] the test system is Cynomolgus monkey. Description: Apparent oral clearance in cynomolgus monkey at 5 mg/kg, po by LC-MS/MS analysis. It is filed as ADME, organism-based, Macaca fascicularis. On the set-up: dose 5 mg/kg, route oral. The settings on record: in vivo. The essentials: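 Cynomolgus monkeys (n = 3) dosed orally at a nominal 5 mg/kg in TCEP-treated 50 mM HEPES solution. Blood taken via iliac or femoral arterial cannula up to 9 days into heparin/NEM tubes. Plasma analyzed by LC-MS/MS. Cl/F and Vd/F derived noncompartmentally.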

Data set [17] in a line: AUC(0 to infinity) in Sprague-Dawley rat at 30 mg/kg, iv administered as bolus injection measured under fasted conditions by LC-MS/MS analysis. The class given is ADME, organism-based. On the set-up: time infinity, dose 30 mg/kg, route intravenous. Particulars: plasma. The essentials:
(§7)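 Male Sprague-Dawley rats (280–330 g), jugular vein cannulated, fasted overnight until 4 h post-dose. Single tail-vein bolus of 0.1, 1, 10 or 30 mg/kg in 50 mM HEPES buffered saline, pH 7.4. Blood drawn 0–24 h into heparin tubes containing NEM. Plasma quantified by LC-MS/MS after NEM derivatization. Noncompartmental analysis: AUClast by linear trapezoidal rule, Cl = dose/AUC0-∞. Mean ± S.D., n = 4–9.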

Data set [18] can be described thus: Clearance in Sprague-Dawley rat at 0.1 mg/kg, iv administered as bolus injection measured under fasted conditions by LC-MS/MS analysis. The class given is ADME, organism-based. Also noted: dose 0.1 mg/kg, route intravenous. The settings on record: in vivo. The essentials:
as §7

Data set [19] is described as follows: Cmax in Sprague-Dawley rat liver at 10 mg/kg, po administered as single dose measured per gm of tissue by LC-MS/MS analysis. The class given is ADME, organism-based. On the set-up: dose 10 mg/kg, route oral. The essentials:
as §4

A short description of data set [20]: Metabolic stability in cynomolgus monkey plasma assessed as compound remaining at 5 to 10 uM after 1 hr by LC-MS/MS analysis. Particulars: read-out: Stability. It is filed as ADME, cell-free, Macaca fascicularis. The essentials:
as §6

The nature of data set [21]: Half life in Sprague-Dawley rat at 1 mg/kg, iv administered as bolus injection measured under fasted conditions by LC-MS/MS analysis. It is filed as ADME, organism-based. On the set-up: dose 1 mg/kg, route intravenous. The settings on record: in vivo.
Data set [22] is described as follows: Cmax in cynomolgus monkey at 5 mg/kg, iv administered as bolus injection by LC-MS/MS analysis. The class given is ADME, organism-based, Macaca fascicularis. Also noted: dose 5 mg/kg, route intravenous. Particulars: in vivo. The essentials: as §5

A value given as a limit tells only on which side of the number the result lay.

Consider `O=C(O)c1cccc(-c2cccc(CCS)c2C(=O)O)c1`, for which the remaining at 1 h, 10 µM in [1] is more than 90%; in data set [5] it was more than 90%; in data set [8] it was more than 90%; in [14], more than 90%; in data set [15], 64.5%. This compound showed an AUC in the data set with Cynomolgus monkey [2] of 63622.1 ng·h/mL. Besides, the Vd/F in data set [3] was 1.09 L/kg. Moreover, the Cmax in [4] turned out to be 13000 ng/mL; in data set [7], 6080 ng/mL; in data set [9], 1100 ng/mL; in [19], 453 ng/g; in data set [22] it was 68000 ng/mL. In addition, the AUC(0-inf) in [6] amounted to 3210 ng·h/mL; in data set [17] it was 204000 ng·h/mL. The bioavailability amounted to 37.5% in [10] and 39.1% in [11]. The values for the half-life in data set [12] and in data set [21] were 0.87 h and 3.25 h, respectively. Further, in the data set on Cynomolgus monkey [13], the CL was 0.367 mL/min/kg. In the data set with Cynomolgus monkey [16], the CL/F was found to be 0.95 mL/min/kg. Besides, the clearance in [18] was 1 mL/min/kg. For the same compound, the remaining at 1 h, up to 10 µM in data set [20] is more than 90%.

These data come from ChEMBL document CHEMBL3526151, “Reversible disulfide formation of the glutamate carboxypeptidase II inhibitor E2072 results in prolonged systemic exposures in vivo” (Drug Metab Dispos, 2012).
